From the RNAGym collection of RNA variant scans (doi:10.1126/science.aae0568)
Variants at the floor of the assay were thinned out.

B1: tRNA (parent)
chain: GUUCCGUUGGCGUAAUGGUAACGCGUCUCCCUCCUAAGGAGAAGACUGCGGGUUCGAGUCCCGUACGGAACG

Variants of: B1
Assay: yeast fitness relative to wild type (ratio to wild type); higher = fitter; tRNA-Arg(CCU), competitive growth, 37 C, YPD
How it was run: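 Changes in genotype frequencies gave Darwinian fitness relative to wild type. Frequencies were read by 100-nucleotide paired-end sequencing of gene amplicons before and after pooled Saccharomyces cerevisiae strains, carrying tRNA-Arg(CCU) gene variants at the native locus, were competed in YPD at 37°C for 24 hours in six replicates. A genotype was kept only with ≥ 100 starting reads, and estimates < 0.5 were set to 0.5.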

Variant | yeast fitness
GUUCCGUCGGCCUAAUGGUAACGCGUCUCCCUCCUAAGGAGAAGACUGCGGGUUCGAGUCCCCUACGGAACG [U8C G12C G63C] | 0.577
GUUCCGUCGGCCUAAUGGUAACGCGGCUCCCUCCUAAGGAGAAGACUGCGGGUUCGAGUCCCGUACGGAACG [U8C G12C U26G] | ≤ 0.5
GUUCCGUCGGCGUAAUAGUAACGCGUCUCCCUCCUAAGGUGAAGACUACGGGUUCGAGUCCCGUACGGAACG [U8C G17A A40U G48A] | ≤ 0.5
GUUCCGUCGGCGUAAUAGUAACGCGUCUCCCUCUUAAGGAGAAGACUGCGGGUUGGAGUCCCGUACGGAACG [U8C G17A C34U C55G] | ≤ 0.5
GUUCCGUCGGCGUAAUAGUAACGCGUCUCCCUCCUAAGGACAAGACUGCGGGUUCGAGUCCCGUCCGGAACG [U8C G17A G41C A65C] | ≤ 0.5
GUUCCGUCGGCGUAAUAGUAACGCGUCUCCCUCCUAAGGACAAGACUGCGGGUUCGAGUCCCGUUCGGAACG [U8C G17A G41C A65U] | ≤ 0.5
GUUCCGUCGGCGUAAUAGUAACGCGUCUCCCUCCUAAGGAGAAGACUGCAGGUUCGAGUCCCGUACGGCACG [U8C G17A G50A A69C] | ≤ 0.5
GUUCCGUCGGCGUAAUAGUAACGCGUCUCCCUCCUAAGGAGAAGACUGCGGGUACCAGUCCCGUACGGAACG [U8C G17A U54A G56C] | ≤ 0.5
GUUCCGUCGGCGUAAUCGUAACGCGUCUCCCUCCUAAGGAGGAGACUGCGGGUUCGAGUCACGUACGGAACG [U8C G17C A42G C61A] | ≤ 0.5
GUUCCGUCGGCGUAAUCGUAAUGCGUCUCCCUCAUAAGGAGAAGACUGCGGGUUCGAGUCCCGUACGGAACG [U8C G17C C22U C34A] | ≤ 0.5
GUUCCGUCGGCGUAAUCGUAACGCGUCUCCAUCCUAAGGAGAAGACUGCGGGUUCGAGUCCCGUACGAAACG [U8C G17C C31A G68A] | ≤ 0.5
GUUCCGUCGGCGUAAUGAUAACGAGUCUCCCUCCUAGGGAGAAGACUGCGGGUUCGGGUCCCGUACGGGACG [U8C G18A C24A A37G A57G A69G] | ≤ 0.5
GUUCCGUCGGCGUAAUGAUAACGCGUGUCCCUCAUAAGGAGAAGACAGCGGGUUCGAGUCCCGUACGGAACG [U8C G18A C27G C34A U47A] | ≤ 0.5
GUUCCGUCGGCGUAAUGAUAACGCGUUUCCCUCCUAAGGAGAAGACUGCGGGUUCGAGUCCCGUACGGAACG [U8C G18A C27U] | 0.531
GUUCCGUCGGCGUAAUGAUAACGCGUCUCCCUCCCAAGGAGAAGACCGCCGGUUCGAGUCCCGUACGGAACG [U8C G18A U35C U47C G50C] | ≤ 0.5
GUUCCGUCGGCGUAAUGCUACCGCGUCUCCCUCCUAAGGAGAAGACUGCGGGUUCGAGUCCCAUACGGAACG [U8C G18C A21C G63A] | 0.587
GUUCCGUCGGCGUAAUGCUAACGCGUCUCCCUUCUAAGGAGAAGACUGCGGGUUCGAGUCCCGUACGGAACG [U8C G18C C33U] | ≤ 0.5
GUUCCGUCGGCGUAAUGCUAACGCGUCUCCCUUCUAAGGAGAAGACUGCGGGUUCGAGUCCCGUCCGGCACG [U8C G18C C33U A65C A69C] | 0.549
GUUCCGUCGGCGUAAUGUUACCGCGUCUCCCUCCUAAGGAGAAGACUGCGGGUUCGAGUCCCAUACGGAACG [U8C G18U A21C G63A] | ≤ 0.5

Variant | yeast fitness
GUUCCGUCGGCGUAAUGGUAACACGUCUCCCUCCUAAGGAGAAGACUGCGGGUUCGAGUCCCGUACGGAACG [U8C G23A] | 0.793
GUUCCGUCGGCGUAAUGGUAACACGUCUCCCUCCUAAGGAGAAGACUGCGGGUUCGCGUCCCGUACGGAACG [U8C G23A A57C] | 0.661
GUUCCGUCGGCGUAAUGGUAACACGUCUUCCUCCUAAGGAGAAGUCUGCGGGUUCGAGUCCCGUACGGAACG [U8C G23A C29U A45U] | 0.632
GUUCCGUCGGCGUAAUGGUAACACGUCUCGCUCCUAAGGAGAAGACUGCGGGUUCGAGUCCCGUACGGAACG [U8C G23A C30G] | ≤ 0.5
GUUCCGUCGGCGUAAUGGUAACACGUCUCGCUCCUAAGGAGAAGACUGCGGGUUCGAGUCACGUACAGAACG [U8C G23A C30G C61A G67A] | ≤ 0.5
GUUCCGUCGGCGUAAUGGUAACACGUCUCCCUCAUAAGGAGUAGAAUGCGGGUUCGCGUCCCGUACCGAACG [U8C G23A C34A A42U C46A A57C G67C] | ≤ 0.5
GUUCCGUCGGCGUAAUGGUAACACGUCUCCCUCAUAAGGAGUAGAAUGCGGGUUGGAGUCCCGUGCGGAACG [U8C G23A C34A A42U C46A C55G A65G] | ≤ 0.5
GUUCCGUCGGCGUAAUGGUAACCCGUCUGCCUCCUAAGGAGAAGACUGCGGGUUCGAGUCCCGUACGGAACG [U8C G23C C29G] | ≤ 0.5
GUUCCGUCGGCGUAAUGGUAACCCGUCUGCCUCCUGAGGAGAAGUCUGCGGGUUCGAGUCCCGUACGGAACG [U8C G23C C29G A36G A45U] | ≤ 0.5
GUUCCGUCGGCGUAAUGGUAACCCGUCUGCCUCCUAAGGAGAUGACUGCAGGUUCGAGUCCCGUCCGGAACG [U8C G23C C29G A43U G50A A65C] | ≤ 0.5
GUUCCGUCGGCGUAAUGGUAACCCGUCUGCCUCCUAAGGAGAAGUCUGCGGGUUCGAGUCCCGUACGGAACG [U8C G23C C29G A45U] | ≤ 0.5
GUUCCGUCGGCGUAAUGGUAACCCGUCUGCCUCCUAAGGAGAAGUCUGCGGGUUCGAGUCCCGUAUGGAACG [U8C G23C C29G A45U C66U] | ≤ 0.5
GUUCCGUCGGCGUAAUGGUAACCCGCCUGCCUCCUAAGGAGAAGUCUGCGGGUUCGAGUCCCGUACGGAACG [U8C G23C U26C C29G A45U] | ≤ 0.5
GUUCCGUCGGCGUAAUGGUAACGCAUCUCCCUCCUAAGGAGAAGACUGCGGGUUCGAGUCCCGUACGGAACG [U8C G25A] | 0.931
GUUCCGUCGGCGUAAUGGUAACGCAUCUCCCUCCUAGGGGGAAGACUGCGGGUUCGAGUCCCGUACGGAACG [U8C G25A A37G A40G] | ≤ 0.5
GUUCCGUCGGCGUAAUGGUAACGCAUCUGCAUCCUAAGGAGAAGACUGCGGGUUCGAGUCCUGUACGGAACG [U8C G25A C29G C31A C62U] | ≤ 0.5
GUUCCGUCGGCGUAAUGGUAACGCCUCUGCCUCCUAAGGAGAAGACUGCGGGUUCGAGUCCCGUACGGAACG [U8C G25C C29G] | ≤ 0.5
GUUCCGUCGGCGUAAUGGUAACGCCUCUCCUUCCUAAGGAGAAGACUGCGGGUUCGAGUCCCGUACGGAACG [U8C G25C C31U] | 0.696
GUUCCGUCGGCGUAAUGGUAACGCCUCUCCCUACUAAGGAGAAGACUGCGGGUUCGAGUCUCGUACGGAACG [U8C G25C C33A C61U] | ≤ 0.5
